Measured values published in ChEMBL document CHEMBL3808334, “Synthesis and in vitro evaluation of novel triazine analogues as anticancer agents and their interaction studies with bovine serum albumin” (Eur J Med Chem, 2016).

Columns and labels:
Assay type in all cases: functional
[1] = Growth inhibition of human BT549 cells assessed as cell growth at 10^-4 M incubated for 48 hrs by sulforhodamine B assay; details: BT-549, 48 h, read-out: Activity
Procedure, shortened: (§1)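 Five-dose assay: five concentrations from 10-fold or ½-log serial dilutions. Cells are plated at 5,000–40,000 per well according to doubling time, grown 24 h, then exposed 48 h at 37 °C, 5% CO₂. Fixed with cold 50% TCA (final addition) for 60 min at 4 °C and stained with 0.4% SRB in 1% acetic acid. Bound dye is solubilized in 10 mM Tris base and read at 515 nm. GI₅₀ is where [(Ti−Tz)/(C−Tz)]×100 = 50, with a time-zero plate as Tz.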

K562 = experiment: Growth inhibition of human K562 cells incubated for 48 hrs by sulforhodamine B assay; details: K562, 48 h
Procedure, shortened: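 Cells were plated at 5,000–40,000 per well according to doubling time and preincubated 24 h at 37 °C in 5% CO2; time-zero plates were then TCA-fixed. Five concentrations (10-fold or ½-log dilutions, DMSO stock) were incubated 48 h. Cells were TCA-fixed, stained with 0.4% SRB and read at 515 nm. GI50 was taken where [(Ti−Tz)/(C−Tz)]×100 = 50.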

[2] = Growth inhibition of human HCT15 cells incubated for 48 hrs by sulforhodamine B assay; details: HCT-15, 48 h
Procedure, shortened: (§2)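 Cells seeded at 5,000–40,000/well according to doubling time and preincubated 24 h at 37 °C, 5% CO2. Time-zero plates were TCA-fixed. DMSO concentrate was diluted in medium with 50 µg/ml gentamicin to give five concentrations (10-fold or ½ log steps), then exposed 48 h. Cells were TCA-fixed, stained with 0.4% SRB and read at 515 nm. Percent growth was taken against time-zero and control; GI50, TGI and LC50 derived.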

[3] = Growth inhibition of human Caki1 cells incubated for 48 hrs by sulforhodamine B assay; details: CAKI-1, 48 h; procedure, shortened: as §2
MDA-MB-468 = experiment: Growth inhibition of human MDA-MB-468 cells assessed as cell growth at 10^-8 M incubated for 48 hrs by sulforhodamine B assay; details: MDA-MB-468, 48 h, read-out: Activity
[4] = Growth inhibition of human HL-60(TB) cells assessed as cell growth at 10^-7 M incubated for 48 hrs by sulforhodamine B assay; details: HL-60, 48 h, read-out: Activity
Procedure, shortened: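 Cells plated at 5,000–40,000/well according to doubling time and preincubated 24 h at 37 °C, 5% CO₂, with time-zero plates TCA-fixed. Drugs were kept as DMSO concentrates at 400× the top concentration and diluted in medium with 50 µg/ml gentamicin. Five 10-fold or ½-log dilutions were run for 48 h, followed by SRB staining and A515. Percent growth = (Ti−Tz)/(C−Tz)×100, or (Ti−Tz)/Tz×100 when Ti<Tz.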

[5] = Growth inhibition of human RPMI8226 cells assessed as cell growth at 10^-7 M incubated for 48 hrs by sulforhodamine B assay; details: RPMI-8226, 48 h, read-out: Activity
A549 = experiment: Growth inhibition of human A549/ATCC cells assessed as cell growth at 10^-7 M incubated for 48 hrs by sulforhodamine B assay; details: A549, 48 h, read-out: Activity; procedure, shortened: as §1
NCI-H322M = experiment: Growth inhibition of human NCI-H322M cells assessed as cell growth at 10^-7 M incubated for 48 hrs by sulforhodamine B assay; details: read-out: Activity
NCI-H460 = experiment: Growth inhibition of human NCI-H460 cells assessed as cell growth at 10^-7 M incubated for 48 hrs by sulforhodamine B assay; details: NCI-H460, 48 h, read-out: Activity
NCI-H522 = experiment: Growth inhibition of human NCI-H522 cells assessed as cell growth at 10^-7 M incubated for 48 hrs by sulforhodamine B assay; details: NCI-H522, 48 h, read-out: Activity
SN12C = experiment: Growth inhibition of human SN12C cells assessed as cell growth at 10^-5 M incubated for 48 hrs by sulforhodamine B assay; details: read-out: Activity
NCI-H226 [6] = experiment: Growth inhibition of human NCI-H226 cells assessed as cell growth at 10^-4 M incubated for 48 hrs by sulforhodamine B assay; details: NCI-H226, 48 h, read-out: Activity
KM12 = experiment: Growth inhibition of human KM12 cells assessed as cell growth at 10^-7 M incubated for 48 hrs by sulforhodamine B assay; details: KM12, 48 h, read-out: Activity
U-251 = experiment: Growth inhibition of human U251 cells assessed as cell growth at 10^-7 M incubated for 48 hrs by sulforhodamine B assay; details: U-251, 48 h, read-out: Activity
SK-MEL-2 [7] = experiment: Growth inhibition of human SK-MEL-2 cells assessed as cell growth at 10 uM incubated for 48 hrs by sulforhodamine B assay; details: SK-MEL-2, 48 h, read-out: Activity
SK-MEL-28 [8] = experiment: Growth inhibition of human SK-MEL-28 cells assessed as cell growth at 10 uM incubated for 48 hrs by sulforhodamine B assay; details: SK-MEL-28, 48 h, read-out: Activity
[9] = Growth inhibition of human HOP92 cells assessed as cell growth at 10^-8 M incubated for 48 hrs by sulforhodamine B assay; details: HOP-92, 48 h, read-out: Activity
A498 = experiment: Growth inhibition of human A498 cells assessed as cell growth at 10^-7 M incubated for 48 hrs by sulforhodamine B assay; details: A498, 48 h, read-out: Activity; procedure, shortened: as §1
NCI-H226 [10] = experiment: Growth inhibition of human NCI-H226 cells assessed as cell growth at 10^-6 M incubated for 48 hrs by sulforhodamine B assay; details: NCI-H226, 48 h, read-out: Activity
SK-MEL-28 [11] = experiment: Growth inhibition of human SK-MEL-28 cells assessed as cell growth at 10^-6 M incubated for 48 hrs by sulforhodamine B assay; details: SK-MEL-28, 48 h, read-out: Activity
SK-MEL-2 [12] = experiment: Growth inhibition of human SK-MEL-2 cells assessed as cell growth at 10^-5 M incubated for 48 hrs by sulforhodamine B assay; details: SK-MEL-2, 48 h, read-out: Activity
SK-MEL-28 [13] = experiment: Growth inhibition of human SK-MEL-28 cells assessed as cell growth at 10^-5 M incubated for 48 hrs by sulforhodamine B assay; details: SK-MEL-28, 48 h, read-out: Activity
[14] = Growth inhibition of human OVCAR8 cells assessed as cell growth at 10^-5 M incubated for 48 hrs by sulforhodamine B assay; details: OVCAR-8, 48 h, read-out: Activity
[15] = Growth inhibition of human non-small cell lung cancer cells incubated for 48 hrs by sulforhodamine B assay; details: Cancer cell lines
[16] = Growth inhibition of human ovarian cancer cells incubated for 48 hrs by sulforhodamine B assay; details: Cancer cell lines
[17] = read-out: LC50 (the source's name)
[18] = read-out: pLC50 (the source's name) (converted)

c1ccc(-c2nc(Nc3ccc(-c4nc5ccccc5[nH]4)cc3)nc(N3CCOCC3)n2)cc1
growth at 100 µM [1]: -80% | GI50 (K562; read-out: GI50): 295 nM | CC50 (K562; [17]): 8.31 µM | TGI (K562; read-out: TGI): 959 nM | GI50 (K562; read-out: pGI50 (converted)): 295 nM | CC50 (K562; [18]): 8.32 µM | TGI (K562; read-out: pTGI (converted)): 955 nM | GI50 ([2]; read-out: GI50): 343 nM | TGI ([2]; read-out: TGI): 1540 nM | GI50 ([2]; read-out: pGI50 (converted)): 347 nM | TGI ([2]; read-out: pTGI (converted)): 1550 nM | LC50 [3]: 5.06 µM | GI50 ([3]; read-out: GI50): 1280 nM | TGI ([3]; read-out: TGI): 2540 nM | GI50 ([3]; read-out: pGI50 (converted)): 1290 nM | CC50 [3, 18]: 5.01 µM | TGI ([3]; read-out: pTGI (converted)): 2570 nM | growth at 0.01 µM (MDA-MB-468): 96% | growth at 0.1 µM [4]: 26% | growth at 0.1 µM [5]: 97% | growth at 0.1 µM (A549): 97% | growth at 0.1 µM (NCI-H322M): 101% | growth at 0.1 µM (NCI-H460): 103% | growth at 0.1 µM (NCI-H522): 101% | growth at 10 µM (SN12C): -60% | growth at 100 µM (NCI-H226 [6]): -59% | growth at 0.1 µM (KM12): 97% | growth at 0.1 µM (U-251): 110% | growth at 10 µM (SK-MEL-2 [7]): -52.7% | growth at 10 µM (SK-MEL-28 [8]): -82.8% | growth at 0.01 µM [9]: 93% | growth at 0.1 µM (A498): 84% | growth at 1 µM (NCI-H226 [10]): 117% | growth at 1 µM (SK-MEL-28 [11]): 82% | growth at 10 µM (SK-MEL-2 [12]): -85% | growth at 10 µM (SK-MEL-28 [13]): -86% | growth at 10 µM [14]: -78% | GI50 [15]: 1740 nM | TGI [15]: 3.67 µM | CC50 [15, 17]: 14.2 µM | GI50 [16]: 1850 nM | TGI [16]: 3.88 µM | CC50 [16, 17]: 6.84 µM
